Measurements as given in ChEMBL document CHEMBL5705906 (Nat Commun, 2017).
Calls of active or inactive are those of the source. The calls are words filed in the database; no cut-off is given here.

Columns and labels:
BaF3 [1] = assay: Inhibition of EGFR-C797S/T790M/del19 mutant in mouse BaF3 cells assessed as reduction in ERK phosphorylation incubated for 6 hrs by Western blotting analysis; assay type: cell-based
BaF3 [2] = assay: Inhibition of EGFR-T790M/del19 mutant in mouse BaF3 cells assessed as inhibition of EGFR phosphorylation at 10 to 1000 nM incubated for 6 hrs by Western blotting analysis; assay type: cell-based; conditions: dose 10-1000 nM
In short: (§1)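 Ba/F3 cells carrying the stated EGFR mutant were made IL-3-independent after 1 week of 7 µM blasticidin selection. They were grown in low-glucose DMEM with 10% FBS and exposed to inhibitor for 6 h. Cells were washed in cold PBS, lysed in SDS buffer (100 mM Tris, 1% SDS, 10% glycerol) and boiled 5 min. Protein was measured by BCA, run on SDS-PAGE, transferred to PVDF, blocked in 5% BSA or milk/TBS-T, and immunoblotted.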

BaF3 [3] = assay: Inhibition of EGFR-T790M/del19 mutant in mouse BaF3 cells assessed as inhibition of ERK phosphorylation at 10 to 1000 nM incubated for 6 hrs by Western blotting analysis; assay type: cell-based; conditions: dose 10-1000 nM; in short: as §1
BaF3 [4] = assay type: cell-based; conditions: Mus musculus, dose 10-1000 nM, time 6.0 hrs
BaF3 [5] = assay: Inhibition of EGFR-C797S/T790M/L858R mutant in mouse BaF3 cells assessed as inhibition of EGFR phosphorylation at 10 to 1000 nM incubated for 6 hrs by Western blotting analysis; assay type: cell-based; conditions: dose 10-1000 nM
In short: (§2)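 Ba/F3 cells expressing EGFR-L858R-series mutants treated with inhibitors for 6 h. SDS lysates quantified by BCA, run on SDS-PAGE and blotted to PVDF. Probed for phospho-EGFR (Tyr1068), total EGFR and downstream phospho-proteins.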

A549 = assay: Anticancer activity against human A549 cells assessed as reduction in cell viability at IC50 concentration incubated for 72 hrs by CellTiter-Glo assay; assay type: functional, cell-based
In short: (§3)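 Three-day CellTiter-Glo viability assay. Cells exposed to compound across a 10-dose range of 0.3 nM to 10 µM for 72 h. IC50 from nonlinear sigmoidal dose-response fit.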

NCI-H460 [6] = assay: Anticancer activity against human NCI-H460 cells assessed as reduction in cell viability at IC50 concentration incubated for 72 hrs by CellTiter-Glo assay; assay type: functional, cell-based; in short: as §3
NCI-H460 [7] = assay: Anticancer activity against KRAS-mutated human NCI-H460 cells assessed as reduction in cell viability at 1 to 10000 nM incubated for 72 hrs by CellTiter-Glo assay; assay type: functional, cell-based; conditions: dose 1-10000 nM
BaF3 [8] = assay: Inhibition of EGFR-C797S/T790M/L858R mutant expressed in mouse BaF3 cells assessed as inhibition of ERK phosphorylation at 10 to 1000 nM incubated for 6 hrs by Western blotting analysis; assay type: cell-based; conditions: dose 10-1000 nM; in short: as §2
PC-9 [9] = assay: Inhibition of EGFR T790M/del19 mutant in human PC-9 cells assessed as reduction in Akt phosphorylation at 10 to 1000 nM by Western blotting analysis; assay type: cell-based; conditions: dose 10-1000 nM
PC-9 [10] = assay: Inhibition of EGFR T790M/del19 mutant in human PC-9 cells assessed as reduction in ERK phosphorylation at 10 to 1000 nM by Western blotting analysis; assay type: cell-based; conditions: dose 10-1000 nM
PC-9 [11] = assay type: functional, organism-based; conditions: Homo sapiens, dose 75.0 mg/kg, route po, time 15.0 day
[12] = system: Ba/F3 EGFR-Del19/T790M/C797S; assay: Cytotoxicity against mouse Ba/F3 EGFR-Del19/T790M/C797S cells assessed as growth inhibition at 100 nM incubated for 72 hrs in presence of panitumumab by CellTiter-Glo assay; assay type: functional, cell-based
MGH121 = assay: Anti-tumor activity against human MGH121 cells expressing EGFR-C797S/T790M/del19 mutant xenografted in SCID-beige mouse assessed as tumor shrinkage at 75 mg/kg, po administered for 40 days and measured twice weekly; assay type: functional, organism-based; conditions: time 40.0 day
In short: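 MGH121-res2 cells (EGFR-C797S/T790M/del19) implanted s.c. in SCID-beige mice. Randomized at mean tumour ~200 mm³. […] Tumour volume 0.5×length×width² and body weight measured twice weekly. N = 6, mean ± s.d. Mann-Whitney U test on day 42.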

[13] = Toxicity against SCID-beige mouse xenografted with human MGH121 cells expressing EGFR-C797S/T790M/del19 mutant assessed as change in body weight at 75 mg/kg, po administered for 40 days and measured twice weekly; assay type: organism-based; conditions: in vivo, 960 h, time 40 day
In short: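 SCID-beige mice with subcutaneous MGH121-res2 implants were randomized to vehicle or treatment at a mean tumour volume of ~200 mm³. […] Body weight was measured twice weekly, N=6 per group.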

[14] = Toxicity against Balb-c nu/nu mouse xenografted with human PC-9 cells expressing EGFR-C797S/T790M/del19 mutant assessed as change in body weight at 75 mg/kg, po administered for 60 days and measured twice weekly in presence of panitumumab; assay type: organism-based; conditions: in vivo, 1440 h, time 60 day
In short: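 Mice bearing subcutaneous PC9 triple-mutant tumours in Balb-c nu/nu hosts were randomized at ~200 mm³. […] Body weights were taken twice weekly, N=6 per group.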

BaF3 [15] = conditions: Mus musculus, dose 10-1000 nM
BaF3 [16] = conditions: Mus musculus, dose 10-1000 nM, time 6.0 hrs
[17] = biological target: Epidermal growth factor receptor (Homo sapiens) (UniProt P00533); conditions: dose 0.01-10000 nM, time 10.0 min
Epidermal growth factor receptor (Homo sapiens), sequence (P00533 whole entry): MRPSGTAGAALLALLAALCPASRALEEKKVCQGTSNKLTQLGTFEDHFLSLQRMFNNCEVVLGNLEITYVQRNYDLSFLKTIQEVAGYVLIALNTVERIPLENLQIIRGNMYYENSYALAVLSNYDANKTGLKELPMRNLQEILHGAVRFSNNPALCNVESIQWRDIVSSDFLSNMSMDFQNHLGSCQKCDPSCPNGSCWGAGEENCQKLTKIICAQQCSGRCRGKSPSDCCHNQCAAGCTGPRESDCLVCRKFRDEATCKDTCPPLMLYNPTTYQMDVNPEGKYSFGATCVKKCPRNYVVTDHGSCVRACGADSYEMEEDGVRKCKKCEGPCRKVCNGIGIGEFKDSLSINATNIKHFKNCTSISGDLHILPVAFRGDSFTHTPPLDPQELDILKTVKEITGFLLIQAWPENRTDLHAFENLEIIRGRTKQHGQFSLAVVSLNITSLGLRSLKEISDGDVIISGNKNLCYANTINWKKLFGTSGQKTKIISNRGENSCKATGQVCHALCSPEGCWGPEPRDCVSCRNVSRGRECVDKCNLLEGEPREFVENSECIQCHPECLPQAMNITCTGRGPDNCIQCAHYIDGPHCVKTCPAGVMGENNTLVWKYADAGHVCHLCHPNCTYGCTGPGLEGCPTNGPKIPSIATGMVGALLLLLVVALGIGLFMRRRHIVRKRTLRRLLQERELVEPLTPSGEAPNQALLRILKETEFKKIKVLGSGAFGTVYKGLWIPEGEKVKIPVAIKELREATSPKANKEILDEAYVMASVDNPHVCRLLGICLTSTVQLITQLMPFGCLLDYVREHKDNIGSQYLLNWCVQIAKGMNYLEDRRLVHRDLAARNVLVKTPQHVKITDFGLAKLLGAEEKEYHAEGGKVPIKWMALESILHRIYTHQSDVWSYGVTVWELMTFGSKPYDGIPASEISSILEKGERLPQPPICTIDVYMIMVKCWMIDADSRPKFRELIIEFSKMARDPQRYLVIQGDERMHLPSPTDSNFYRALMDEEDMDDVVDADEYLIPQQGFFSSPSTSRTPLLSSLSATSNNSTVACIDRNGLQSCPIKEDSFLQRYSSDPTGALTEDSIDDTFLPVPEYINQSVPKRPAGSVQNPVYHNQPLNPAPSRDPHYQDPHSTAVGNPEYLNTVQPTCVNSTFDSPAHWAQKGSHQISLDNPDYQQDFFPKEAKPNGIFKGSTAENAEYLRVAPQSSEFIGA

[18] = system: Epidermal growth factor receptor (Homo sapiens), P00533 [UNDEFINED MUTATION]; conditions: MGH121, dose 10-1000 nM
Epidermal growth factor receptor (Homo sapiens), P00533 [UNDEFINED MUTATION], sequence (P00533 whole entry, looked up, change not shown): as the sequence (P00533 whole entry) above

[19] = system: Epidermal growth factor receptor (Homo sapiens), P00533 [UNDEFINED MUTATION]; conditions: PC-9, dose 10-1000 nM
PC-9 [20] = conditions: Homo sapiens, dose 75.0 mg/kg, route po, time 15.0 day
PC-9 [21] = conditions: Homo sapiens, dose 75.0 mg/kg, route po, time 15.0 day; remark: listed apart in the source
PC-9 [22] = conditions: Homo sapiens, dose 75.0 mg/kg, route po, time 15.0 day; remark: listed apart in the source
BaF3 [23] = conditions: Mus musculus, dose 30-1000 nM, time 6.0 hrs
[24] = system: Epidermal growth factor receptor (Homo sapiens), P00533 [UNDEFINED MUTATION]; conditions: PC-9, dose 500.0 nM, time 6-48 hrs, TDE = time-dependent effect
[25] = system: Epidermal growth factor receptor (Homo sapiens), P00533 [UNDEFINED MUTATION]; conditions: PC-9, dose 500.0 nM, time 48.0 hrs
PC-9 [26] = conditions: Homo sapiens, dose 75.0 mg/kg, route po, time 60.0 day
PC-9 [27] = conditions: Homo sapiens, dose 75.0 mg/kg, route po, time 60.0 day; remark: listed apart in the source
PC-9 [28] = conditions: Homo sapiens, dose 75.0 mg/kg, route po, time 60.0 day; remark: listed apart in the source

With COc1cc(N2CCC(N3CCN(C)CC3)CC2)ccc1Nc1ncc(Cl)c(Nc2ccccc2P(C)(C)=O)n1 [BRIGATINIB] the inhibition (BaF3 [1]) was “Dose-Dependent Effect”, the inhibition (BaF3 [2]) was “Active” and the inhibition (BaF3 [3]) was “Active”. The inhibition (BaF3 [4]) was “Active”, the inhibition (BaF3 [5]) was “Active” and the Activity (A549) was “Active”. For the same compound, the Activity (NCI-H460 [6]) was “Active”, the Activity (NCI-H460 [7]) was “Active” and the inhibition (BaF3 [8]) was “Active”. For the same compound, the inhibition (PC-9 [9]) was “Active”, the inhibition (PC-9 [10]) was “Active” and the Activity (PC-9 [11]) was “Active”. For the same compound, the “growth inhibition (GI)” value [12] was “Active”, the Activity (MGH121) was “Active” and the Activity [13] was “Non-Toxic”. For the same compound, the Activity [14] was “Non-Toxic”, the inhibition (BaF3 [15]) was “Dose-Dependent Effect” and the inhibition (BaF3 [16]) was “Active”. The inhibition [17] was “Dose-Dependent Effect”, the inhibition [18] was “Active” and the inhibition [19] was “Active”. The inhibition (PC-9 [20]) was “Active”, the inhibition (PC-9 [21]) was “Active” and the inhibition (PC-9 [22]) was “Active”. For the same compound, the inhibition (BaF3 [23]) was “Active”, the inhibition [24] was “Tde” and the inhibition [25] was “Active”. The inhibition (PC-9 [26]) was “Active”, the inhibition (PC-9 [27]) was “Active” and the inhibition (PC-9 [28]) was “Active”.
